Assay results from the EternaBench riboswitch data.

Key:
MS2 coat protein [1] = assay: apparent Kd, MS2 coat protein; higher = weaker binding; RNA-MaP array; tryptophan 2.4 mM where present
Summary of the method: (§1)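 The apparent Kd is reported as the median of filtered per-cluster binding-curve fits. To get these curves, designs transcribed by stalled E. coli RNA polymerase on Illumina sequencing-chip clusters were titrated with SNAP-549-labelled MS2 coat protein from 0.7 or 1.5 nM, doubling to 3 µM. Titrations were run without and then with constant ligand in 100 mM Tris-HCl pH 7.5, 80 mM KCl, 4 mM MgCl2, BSA, DTT, yeast tRNA and Tween-20, and green signal was normalised to red-channel RNA signal and control-cluster median Fmax.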

MS2 coat protein [2] = assay: apparent Kd, MS2 coat protein; higher = weaker binding; RNA-MaP array; theophylline 2 mM where present
Summary of the method: as §1

[3] = designed as: ON switch for tryptophan, no ligand
[4] = ligand present: tryptophan, designed as: ON switch for tryptophan
[5] = designed as: OFF switch for tryptophan, no ligand
[6] = ligand present: tryptophan, designed as: OFF switch for tryptophan
[7] = designed as: ON switch for theophylline, no ligand
[8] = ligand present: theophylline, designed as: ON switch for theophylline
[9] = designed as: OFF switch for theophylline, no ligand
[10] = ligand present: theophylline, designed as: OFF switch for theophylline

Sequence | apparent Kd (MS2 coat protein [1]; [3]) [nM] | apparent Kd (MS2 coat protein [1]; [4]) [nM] | apparent Kd (MS2 coat protein [1]; [5]) [nM] | apparent Kd (MS2 coat protein [1]; [6]) [nM] | other results
GCCGGUACGUCGGCAAAGCCGAUGUGCCAGCGAGGACCGGUACGGCCGCCACUCGUACAUGAGGAUCACCCAUGUCCGGUCCGGC | 44.7 | 49 | – | – | –
GGGUCAGGCGCGGCCGCCACUGCGGUGAUGUGACAUGAGGAUCACCCAUGUUGUCAUGUGGCACAUAGGACCGGGUGCCUGGCCC | – | – | 30.1 | 29.9 | –
GAUCGAAAUAACGCAUAGGAAAACUAUGCGCGAGGACCGGUACGGCCGCCACUCGUCCUCACAUGAGGAUCACCCAUGUACGAUC | – | – | 22.4 | 58.6 | –
GGAUAGGACACGGCCGCCACUAGCUAGGAUACUAGCAACAUUUCCUCACAUGAGGAUCACCCAUGUAGGACCGGGUGUCCUAUCG | – | – | 111 | 135 | –
UAAUAAUUCCUCAUGUCACGAGUGGCAUAACGAGGACCGGUACGGCCGCCACUCGAACAUGAGGAUCACCCAUGUAGCCACUCGA | 143 | 113 | – | – | –
AAUUAGAUGUCGGCCGCCACUGAUGUGUCUGUUGCGUCCAGUGUGUACAUGAGGAUCACCCAUGUCAGGACCGGGACUUUAAAUU | – | – | 11 | 34 | –
AUCAUAAUAGACUCGUUAGAUUAUAUGGAACGAGGACCGGUACGGCCGCCACUCGUGAUGUACAUGAGGAUCACCCAUGUUAGCA | 13.5 | 13.5 | – | – | –
UUAUAAGUACCGGUCCUCAGAUCCUCAUGACGAGGACCGGUACGGCCGCCACUCGAAACAUGAGGAUCACCCAUGUAAUAACAUU | – | – | 20 | 20.1 | –
CGCAACAUGAGGAUCACCCAUGUAAUGACGCGAGGACCGGUACGGCCGCCACUCGCCUGCCAAUGAGCGCAUGCGGCCUGGGUAU | – | – | 11.6 | 14.5 | –
GAGCUCGUGGACUGGCGUGCUCCGCUCCGUCGAGGACCGGUACGGCCGCCACUCGACAUGAGGAUCACCCAUGUGUGAGCUCGCU | – | – | 75.3 | 54.2 | –
GAUAUUUGAAAACAAAUAUCAGUGGGUGAACGAGGACCGGUACGGCCGCCACUCGGACAUGAGGAUCACCCAUGUCCAUGUGAAA | – | – | 15.6 | 37.4 | –
GGGAGGGAGGCGGCCGCCACUGAUUUUCAUAUAUAUAUAACAUGAGGAUCACCCAUGUGGAUAUACAGGACCGGGCCUUUUUUUU | 19.8 | 13.2 | – | – | –
AGAGGUAUACAUGGAAACAUGUAUAUUUCACGAGGACCGGUACGGCCGCCACUCGGUACCGGAAACACAUGAGGAUCACCCAUGU | – | – | 18.7 | 16.9 | –
UUACCGUAAGGUAUACCGGUCUACAAUAAUCGAGGACCGGUACGGCCGCCACUCGAUGUGUAAUCACAUGAGGAUCACCCAUGUA | 23.3 | 18.5 | – | – | –
ACAUGAGGAUCACCCAUGUGAAGCAGGGUACGAGGACCGGUACGGCCGCCACUCGAGGAUUAUGCCGAGUGAAUGGCAACGAUGU | – | – | 14.4 | 15.4 | –
CCGCCUGCCUCACAUGAGGAUCACCCAUGUCGAGGACCGGUACGGCCGCCACUCGUCGUCGGUAAUACAGGCAUUGAAUAAUAUA | – | – | 11.2 | 45.1 | –
AAAGAUCGGAAACGAUCGGCGGCUUGGGCGCGAGGACCGGUACGGCCGCCACUCGGGAAACAUGAGGAUCACCCAUGUUGCUUCU | – | – | 10.9 | 12 | –
GUCUUUGACGAUCUGGGAAAACCAGAUCGACGAGGACCGGUACGGCCGCCACUCGUGUUUUCUUUACAUGAGGAUCACCCAUGUA | 13.1 | 12.7 | – | – | –
AGGUGCGGCACGGCCGCCACUGCGGUGGUGUGACAUGAGGAUCACCCAUGUUGUCAUGCGGCCCUUAGGACCGGGUGGCGUGCCU | – | – | 39.7 | 46 | –
AUACAUGAGGAUCACCCAUGUGAUGGCCGGCGAGGACCGGUACGGCCGCCACUCGUGAUCCGUCCUGAAAGCAAAGCUUCCAGCA | 182 | 239 | – | – | –

Sequence | apparent Kd (MS2 coat protein [1]; [3]) [nM] | apparent Kd (MS2 coat protein [1]; [4]) [nM] | apparent Kd (MS2 coat protein [1]; [5]) [nM] | apparent Kd (MS2 coat protein [1]; [6]) [nM] | other results
GCAUCCUAGUCGGCCGCCACUGCAAUUGUAAUACUGCUACAUGAGGAUCACCCAUGUCCAUGUAGCAGGACCGGGACUAGGAUGC | 578 | 79.8 | – | – | –
CCAUAAGUACCGGUCCUCAGAUCCUCAUGACGAGGACCGGUACGGCCGCCACUCGAAACAUGAGGAUCACCCAUGUAAUAAUACC | – | – | 39.2 | 26.4 | –
CACGAAAGAUCGGCCGCCACUAAUCGAUGUGUUCUUUCACAUGAGGAUCACCCAUGUUCUUGCGUUAGGACCGGGAUUGAGCGUG | – | – | 38.7 | 31.9 | –
CACAGUGCGAAUUUGAAAUCGCACGAUCCUCGAGGACCGGUACGGCCGCCACUCGCGCGGGUCGUACAUGAGGAUCACCCAUGUC | 317 | 545 | – | – | –
ACAUGAGGAUCACCCAUGUGUGUAAAUCCUCGAGGACCGGUACGGCCGCCACUCGAUCGAGUGUAAGUUGAAUGUAACAUUCAAC | 88.4 | 70.5 | – | – | –
ACAUGAGGAUCACCCAUGUAACGGCAUAAUCGAGGACCGGUACGGCCGCCACUCGGAAUCAGUGACAGGCAUAUUUAUUAUAAGA | – | – | 9.88 | 10 | –
CUACAUGUAGUUAAACCGGUCAACAAUAAUCGAGGACCGGUACGGCCGCCACUCGAUGUGUUAUACACAUGAGGAUCACCCAUGU | 23.2 | 18.9 | – | – | –
AAUUAAACAUCGGCCGCCACUUACUCAUGAGGUAACAACAUGAGGAUCACCCAUGUUUGAGGAUCAAGGACCGGGAUGUAAUAAU | 31.3 | 22.6 | – | – | –
AAUAAUAGGUGAUCUUGUGUCGUACCGUAACGAGGACCGGUACGGCCGCCACUCGAACAUGAGGAUCACCCAUGUAUGUAUGAUA | 171 | 128 | – | – | –
GGUGGCUGGAUCGAUACCAGCCACCACCGAUAGACCACAUGAGGAUCACCCAUGUUGGGUGGCCCUUGGCAGCGGUCCGGCUGCC | – | – | – | – | apparent Kd (MS2 coat protein [2]; [7]): 278 nM; apparent Kd (MS2 coat protein [2]; [8]): 1290 nM
GUGGAGACAUGAGAUACCAGUCUCUUUAACAUGAGGAUCACCCAUGUAAUGCUCCUCGGAGACCCUUGGCAGCUCAGUAUGAUGA | – | – | – | – | apparent Kd (MS2 coat protein [2]; [9]): 39.9 nM; apparent Kd (MS2 coat protein [2]; [10]): 157 nM
AACAUGAGGAUCACCCAUGUAAUAUGGGAUACCAGAGACGAAAGUCUCCCUUGGCAGCCCAAGCUGCUCCAUACGAAAGUAUGGU | – | – | – | – | apparent Kd (MS2 coat protein [2]; [7]): 65.2 nM; apparent Kd (MS2 coat protein [2]; [8]): 18 nM
ACGUCCGGAUUGAUCGUGGGCAUGGUCGAUACCAGUAUUUUAAUCUACCCUUGGCAGCGACAUGAGGAUCACCCAUGUGCGAUGA | – | – | – | – | apparent Kd (MS2 coat protein [2]; [9]): 16.9 nM; apparent Kd (MS2 coat protein [2]; [10]): 42.6 nM
AUAACAUGAGGAUCACCCAUGUAGAGUGAUACCAGACUACGUAAUGUCCCUUGGCAGCACAAGUAAAGUUACGAAUAAUGAUAGA | – | – | – | – | apparent Kd (MS2 coat protein [2]; [7]): 179 nM; apparent Kd (MS2 coat protein [2]; [8]): 50.8 nM
ACGACGCAUAGUGAUACCAGUAGAACAUGAGGAUCACCCAUGUCAGAUAUGUUCUAAUACUGCCCUUGGCAGCACUAUGCGUCAG | – | – | – | – | apparent Kd (MS2 coat protein [2]; [7]): 260 nM; apparent Kd (MS2 coat protein [2]; [8]): 134 nM
ACAUGAAGAACAGCGGUGGGCGCGCUCGAUACCAGUAUUUUAACCUACCCUUGGCAGCGACAUGAGGAUCACCCAUGUGAGAUGA | – | – | – | – | apparent Kd (MS2 coat protein [2]; [9]): 17.3 nM; apparent Kd (MS2 coat protein [2]; [10]): 26.9 nM
UGUAACAUGAGGAUCACCCAUGUGAGUGAUACCAGAUUAGUAGUAGUCCCUUGGCAGCACAUUGGGCGAGUGUAUAGUCUAUGCG | – | – | – | – | apparent Kd (MS2 coat protein [2]; [7]): 171 nM; apparent Kd (MS2 coat protein [2]; [8]): 118 nM
AUCAUGUAAUCAGAUACCAGACAUCUUUUAAUACAUAUUACAUGAGGAUCACCCAUGUUGGUCCCUUGGCAGCUGAAAUAUUUUU | – | – | – | – | apparent Kd (MS2 coat protein [2]; [7]): 197 nM; apparent Kd (MS2 coat protein [2]; [8]): 86.8 nM
AGCCCUGUGCUAGAUACCAGCUACAUGAGGAUCACCCAUGUGCGUCAGAAAUGACUGUGUAGCCCUUGGCAGCUAAAUGCAUGUA | – | – | – | – | apparent Kd (MS2 coat protein [2]; [9]): 11.8 nM; apparent Kd (MS2 coat protein [2]; [10]): 28 nM
UAAUAAAUAAGUGAUACCAGCGAGAAAACAUGAGGAUCACCCAUGUUCGCCCAUGUUAAGCGCCCUUGGCAGCACAAAUAUAAAA | – | – | – | – | apparent Kd (MS2 coat protein [2]; [9]): 26.1 nM; apparent Kd (MS2 coat protein [2]; [10]): 84.9 nM
